NadD block: inhibitors of Staphylococcus aureus NadD | inhibition, % at 20 µM | purified NadD enzyme, colorimetric absorbance read-out | 360,000 tested, 0.78% active; in the data active = inhibition above about 26%
NR2E3 ag-1: activates human photoreceptor nuclear receptor NR2E3; GST-NR2E3/biotin-RetCOR TR-FRET, 1536-well; inhibition of corepressor binding, % at 4.78 µM; 320,000 tested, 0.12% active; AID 2300;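 active = percent inhibition above the cutoff of mean plus 3 SD of all tested compounds, set per screening campaign, cut at about 20% in these data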
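System: GST-tagged NR2E3 plus biotinylated RetCOR corepressor; Buffer or medium: pH 7.5 Tris-based buffer; Probe or stimulus: RetCOR corepressor, biotinylated, 7 nM; Doses: compound at 4.8 µM, single dose; Schedule: 5 h incubation at 4 °C; Technique: time-resolved FRET; Evaluation: percent inhibition of TR-FRET ratio; Replication: one well per compound, singlicate testing.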
GalR3 antagonist: human GalR3 antagonism. O60755. HEK293 GalR3-CNG cAMP membrane potential fluorescence; galR3 body fused to GalR1 C-terminus. 360,000 tested, 0.44% active. inhibition, % at 3 µM. AID 651719;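 active = inhibition above the screen-wide average plus 3 SD, cut at about 13% in these data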;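 note: forskolin and galanin both at EC90 stimulate the cells; cAMP rise reported by CNG channel membrane potential dye signal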
Target sequence (O60755 1-299 limits assumed): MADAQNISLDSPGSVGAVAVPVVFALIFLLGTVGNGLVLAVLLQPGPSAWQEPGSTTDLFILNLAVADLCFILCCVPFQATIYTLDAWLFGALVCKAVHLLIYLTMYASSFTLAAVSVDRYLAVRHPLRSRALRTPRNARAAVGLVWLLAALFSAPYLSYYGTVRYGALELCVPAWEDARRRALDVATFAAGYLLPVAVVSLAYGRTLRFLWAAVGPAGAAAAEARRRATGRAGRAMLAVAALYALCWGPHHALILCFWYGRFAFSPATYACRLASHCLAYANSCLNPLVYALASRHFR
bovine MsrA act: activates bovine MsrA enzyme. purified bovine MsrA, absorbance read-out. activation, % at 10.6 µM. 360,000 tested, 0.3% active; in the data active = activation above about 7.5%
MsrA inh: inhibitors of bovine MsrA. purified bovine MsrA, absorbance read-out. inhibition, % at 15.5 µM. 360,000 tested, 0.75% active; in the data active = inhibition above about 4.5%
NR2E3 ag-2: human photoreceptor-specific nuclear receptor agonism; inhibition of corepressor binding, % at 3.98 µM; Q9Y5X4; 360,000 tested, 0.35% active; CHO-S Gal4-NCOR/VP16-NR2E3 two-hybrid, luciferase; AID 602229;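 active = inhibition above the mean of all tested compounds plus 3 SD, cut at about 70% in these data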;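 note: higher means lower luciferase signal from less NR2E3 corepressor binding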
NadD conf: confirmation of Staphylococcus aureus NadD inhibitors | shares compounds with NadD block | purified S. aureus NadD, colorimetric enzyme assay | inhibition, % at 20 µM | 2,000 tested, 13% active; in the data active = inhibition mostly above about 42%, no sharp cut-off; inactive = mostly below about 42%
Numbers stand for hits; n = inactive; x = no result given. In the library only some 2.5% were active in any assay of this set; here they are far more common.

SMILES | NadD block | NR2E3 ag-1 | GalR3 antagonist | bovine MsrA act | MsrA inh | NR2E3 ag-2 | NadD conf
COc1cc(/C=N/NC(=O)C(Cc2c[nH]c3ccccc23)NC(=O)OCC(C)C)cc([N+](=O)[O-])c1O (stereo not given) | n | n | n | n | n | n | x
CCOC(=O)Nc1ccc2c(CN3CCN(S(=O)(=O)c4ccc(C(C)C)cc4)CC3)cc(=O)oc2c1 | 50 | n | n | n | n | n | n
O=C(CSc1n[nH]c(-c2cccs2)n1)N1CCN(S(=O)(=O)c2ccc3ccccc3c2)CC1 | 46.9 | n | n | n | n | n | n
COc1cc2nc(SCc3ccc(C(F)(F)F)cc3)n(Cc3cccs3)c(=N)c2cc1OC | n | n | n | n | n | n | x
CCOC(=O)C1=C(N)n2c(s/c(=C/c3ccco3)c2=O)=C(C(=O)OC)C1c1ccco1 (stereo not given) | 31.1 | n | n | n | n | n | n
O=C(N/N=C/c1ccccc1O)NC12CC3CC(CC(C3)C1)C2 | n | n | n | n | n | n | x
COc1cc2c(cc1OC)C(c1ccc([N+](=O)[O-])cc1)NC(=O)C2 (stereo not given) | n | n | n | n | n | n | x
CC(C)n1c(CNC(=O)c2ccccc2F)nnc1SCC(=O)NC1CCCCC1 | 32.4 | x | n | n | n | n | n
Cn1cc(/C=C(\C#N)C(=O)Nc2ncc(Cc3ccc(Cl)cc3)s2)c2ccccc21 | 30.6 | n | n | n | n | n | n
N#C/C(=C\c1ccc(-c2cccc([N+](=O)[O-])c2)o1)C(=O)Nc1nc(-c2cccs2)cs1 | 41.9 | n | n | n | n | n | n
CC(NC(=O)c1cnc2ccccc2n1)c1ccccc1 (stereo not given) | n | n | n | n | n | n | x
Cc1ccccc1NC(=S)N(C)C1(c2ccccc2Cl)CCCCC1=O (stereo not given) | n | n | n | n | n | n | x
CCCNC(=O)c1ccc(N2CCC3(CC2)CC(c2cccc(Br)c2)=NO3)c(NC(=O)c2ccc(Cl)c([N+](=O)[O-])c2)c1 | 30.5 | n | n | n | n | n | n
CCC(C)C(=O)Nc1nc(C)c(-c2csc(Nc3cc(Cl)ccc3OC)n2)s1 (stereo not given) | 32 | n | n | n | n | n | n
CCOC(=O)c1cnc(-n2nc(C)cc2C)nc1NNc1nc(-c2ccccc2)cc(-c2ccccc2)n1 | 35 | n | x | n | x | n | n
Cc1cccn2c(=O)c3cc(S(=O)(=O)c4ccc(Br)cc4)c(=N)n(C4CCCCC4)c3nc12 | 27.0 | n | n | n | n | n | n
CCN(CC)c1ccc(NC(=O)Cn2c(C(C)NC(=O)c3ccc(C)cc3)nc3ccccc32)cc1 (stereo not given) | 34.0 | x | n | n | n | n | n
COc1ccc(CCn2c(=N)c(S(=O)(=O)c3ccc(Cl)cc3)cc3c(=O)n4ccccc4nc32)cc1 | 29.8 | n | n | n | n | n | n
C=CCOc1ccc(C2/C(=C(/O)c3ccc4c(c3)CC(C)O4)C(=O)C(=O)N2CCCN2CCOCC2)cc1 (stereo not given) | 28.9 | n | n | n | n | n | n
COc1ccccc1/C=N/NC(=O)c1ccc(CN2C(=O)c3cccc4cccc2c34)cc1 | 35 | n | n | n | n | n | n
Cc1sc2c(c1C)CN(C(C)(C)C)CN2C(=O)c1ccccc1 | n | n | n | n | n | n | x
CC(=O)Oc1ccc(C(=O)[C@H]2[C@H]3C(=O)N(c4ccc5ccccc5c4)C(=O)[C@H]3[C@@H]3C=CC=NN32)cc1 | 40 | n | n | n | n | n | n
Cc1ccc(C(=O)NN2C(=O)/C(=C/c3cn(C)c4ccccc34)SC2=S)cc1 | n | n | n | n | n | n | x
CC1CC(=O)N(Cc2ccccc2)c2ccccc2N1C=O (stereo not given) | n | n | n | n | n | n | x
COC(=O)c1ccc2c(c1)N(Cc1nc(-c3ccc(Cl)cc3)oc1C)C(=O)C1CCCN21 (stereo not given) | 44.7 | n | n | n | n | n | n
SMILES | NadD block | NR2E3 ag-1 | GalR3 antagonist | bovine MsrA act | MsrA inh | NR2E3 ag-2 | NadD conf
COC(=O)C1=C(C)N=C2SC(C)C(=O)N2C1/C=C/c1ccccc1OC (stereo not given) | 29 | n | n | n | n | n | n
CCOC(=O)c1[nH]c(C)c(C(=O)OCC)c1C | n | n | n | n | n | n | x
O=C(c1nc2ccccn2c1CNCCOc1cccnc1)N1CCOCC1 | n | n | n | n | n | n | x
Cc1ccc(NC(=O)C2CC(=O)N/C(=N/N=C/c3ccco3)S2)cc1 (stereo not given) | n | n | n | n | n | n | x
CCC/C(=N\NC(=O)C1CCCC1)c1ccccc1 | n | n | n | n | n | n | x
C[C@H]1CN([C@@H](C)CO)C(=O)c2cc(C#Cc3cccnc3)cnc2O[C@H]1CN(C)Cc1ccc(F)cc1 | 39 | x | n | n | n | n | n
COc1cccc(C2C3=C(N=c4s/c(=C\c5cccc(O)c5)c(=O)n42)c2ccccc2CC3)c1OC (stereo not given) | 40.0 | n | n | n | n | n | n
COc1cc(OC)cc(-c2c(-c3cccs3)c3cc(-c4ccc(OCc5ccccc5)cc4)ccc3n2C)c1 | 46.3 | x | n | n | n | n | n
O=C(/C=C/c1c(Cl)cccc1Cl)NCCCn1ccnc1 | n | n | n | n | n | n | x
C=CCn1c(O)c(C2=c3ccccc3=NC2=O)s/c1=N/c1nccs1 | 33 | n | n | n | n | n | n
CCOC(=O)/C=C1\CC(C(=O)OCC)Oc2c(OC)cccc21 (stereo not given) | 38.9 | x | n | n | n | n | n
O=C(Nc1ccc(N2CCCC2)cc1)C(c1ccccc1)c1ccccc1 | 37.4 | n | n | n | n | n | n
COc1ccc(OC)c(/C=C2\N=C(c3ccccc3)OC2=O)c1 | n | n | n | n | n | n | x
CC(C)NC(=O)c1cc(-c2ccc(Br)cc2)on1 | n | n | n | n | n | n | x
CN(C)c1ccc(C=C2C=C(c3ccccc3)OC2=O)cc1 | n | x | n | n | n | n | x
COc1cc(-c2nnc(SCC(=O)c3ccccc3)o2)cc(OC)c1OC | n | n | n | n | n | n | x
COc1ccc(NC(=O)CCSc2cc(C)c3ccccc3n2)cc1 | n | n | n | n | n | n | x
O=C(NCCO)c1cccc(-c2cnc3c(Nc4cccc(OC(F)(F)C(F)F)c4)nccn23)c1 | n | x | n | n | n | n | x
C=CCSC1=N/C(=C\c2cc(OCC)c(OC(C)=O)c([N+](=O)[O-])c2)C(=O)S1 | 33 | n | n | n | n | n | n
Cc1ccc(-c2csc(NC(=O)c3ccccc3Cl)c2C(=O)O)cc1 | n | n | n | n | n | n | x
CC(C)(C)c1ccc(/C=N/Nc2cccc(C(=O)O)c2)cc1 | n | n | n | n | n | n | x

Source: PubChem
